Consider nine compounds from ChEMBL document CHEMBL1128288, “7-Azetidinylquinolones as antibacterial agents. 3. Synthesis, properties and structure-activity relationships of the stereoisomers containing a 7-(3-amino-2-methyl-1-azetidinyl) moiety” (J Med Chem, 1995).

The structures appear in SMILES notation. Converted amounts (≈) assume the structure as drawn.

As a reminder, the MIC is the lowest concentration that inhibits growth of the organism. The ED50 is the dose that gives a 50% effect, or the effect in half of the subjects.

What all share (type): functional
One test relates to Enterococcus faecalis. As to the kind of experiment: In vitro antibacterial activity measured as minimum inhibitory concentration was evaluated on Streptococcus faecalis ATCC 10541 (Sf). Conditions: Enterococcus faecalis, ATCC 10541; read-out: MIC. The gist of the method: (§1)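 Serial 2-fold agar dilution in Mueller Hinton medium, run side by side with reference quinolones. Inoculum 10^5 cfu/mL; compound range 0.007–16 µg/mL.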

A further test relates to Proteus vulgaris. In words: In vitro antibacterial activity measured as minimum inhibitory concentration was evaluated on proteus vulgaris ATCC 8427 (Pv). Conditions: Proteus vulgaris, ATCC 8427; read-out: MIC. The gist of the method:
as §1

The next test relates to Enterobacter cloacae. As to the kind of experiment: In vitro antibacterial activity measured as minimum inhibitory concentration, was evaluated on Enterobacter cloacae ATCC 23355 (Ecl). Conditions: Enterobacter cloacae, ATCC 23355; read-out: MIC.
The test system of the next test is Morganella morganii. As to the kind of experiment: In vitro antibacterial activity measured as minimum inhibitory concentration was evaluated on morganella morganii ATCC 8019 (Mm). Conditions: Morganella morganii, ATCC 8019; read-out: MIC. The gist of the method: as §1
For a further test, the system named is Klebsiella pneumoniae. As to the kind of experiment: In vitro antibacterial activity measured as minimum inhibitory concentration was evaluated on klebsiella pneumoniae ATCC 10031 (Kp). Conditions: Klebsiella pneumoniae, ATCC 10031; read-out: MIC. In a few lines: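 Serial 2-fold agar dilution in Mueller Hinton medium, run side by side with reference quinolones.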

The subject of test [1] is Staphylococcus epidermidis. In words: In vitro antibacterial activity measured as minimum inhibitory concentration was evaluated on Staphylococcus epidermidis ATCC 155-1 (Se). As to conditions: Staphylococcus epidermidis, ATCC 155-1; read-out: MIC. The gist of the method: as §1
For test [2], the system named is Staphylococcus aureus. As to the kind of experiment: In vitro antibacterial activity measured as minimum inhibitory concentration was evaluated on Staphylococcus aureus ATCC 25178 (Sa). As to conditions: Staphylococcus aureus, ATCC 25178; read-out: MIC. In a few lines: as §1
Test [3] concerns Pseudomonas aeruginosa. In words: In vitro antibacterial activity measured as minimum inhibitory concentration was evaluated on Pseudomonas aeruginosa ATCC 10145 (Pa). Conditions: Pseudomonas aeruginosa, ATCC 10145; read-out: MIC. In a few lines:
as §1

Test [4] relates to Escherichia coli. In words: In vitro antibacterial activity measured as minimum inhibitory concentration, was evaluated on Escherichia coli ATCC 23559(Ec). As to conditions: Escherichia coli, ATCC 23559; read-out: MIC. The gist of the method: as §1
In the next test the test system is Bacillus cereus. As to the kind of experiment: In vitro antibacterial activity measured as minimum inhibitory concentration was evaluated on Bacillus cereus ATCC 11778 (Bc). Conditions: Bacillus cereus, ATCC 11778; read-out: MIC. In a few lines:
as §1

The next test deals with Bacillus subtilis. In words: In vitro antibacterial activity measured as minimum inhibitory concentration was evaluated on Bacillus subtilis ATCC 6633(Bs). As to conditions: Bacillus subtilis, ATCC 6633; read-out: MIC. In a few lines: as §1
The subject of test [5] is Staphylococcus aureus. As to the kind of experiment: In vivo efficacy as ED50 against Staphylococcus aureus HS-93 by oral administration in mice. Conditions: Staphylococcus aureus, po; read-out: ED50. In a few lines: (§2)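 Mice, 4 groups of 10, infected intraperitoneally with slightly more than the LD100 of the organism. A single oral dose was given immediately after infection, with four doses (one per group) chosen from in vitro activity. Survival was scored after one week. ED50 (total dose, mg/kg, protecting 50%) was interpolated among group survival rates.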

The subject of test [6] is Escherichia coli. In words: In vivo efficacy as ED50 against Escherichia coli HM-42 by oral administration in mice. As to conditions: Escherichia coli, po; read-out: ED50. The gist of the method:
as §2

Test [7] deals with Pseudomonas aeruginosa. As to the kind of experiment: In vivo efficacy as ED50 against Pseudomonas aeruginosa HS-116 by oral administration in mice. As to conditions: Pseudomonas aeruginosa, po; read-out: ED50. The gist of the method:
as §2

For `C[C@@H]1[C@@H](N)CN1c1c(F)cc2c(=O)c(C(=O)O)cn(-c3ccc(F)cc3F)c2c1Cl`, the MIC with Enterococcus faecalis amounted to 2 µg/mL (≈ 4.57 µM); with Proteus vulgaris, 1 µg/mL (≈ 2.28 µM); with Enterobacter cloacae it was 0.25 µg/mL (≈ 0.571 µM); in the test on Morganella morganii, 0.5 µg/mL (≈ 1.14 µM); in the test with Klebsiella pneumoniae, 0.5 µg/mL (≈ 1.14 µM); in test [1] it was 0.5 µg/mL (≈ 1.14 µM). Moreover, the minimum inhibitory concentration (MIC) stood at 0.25 µg/mL (≈ 0.571 µM) in the test with Staphylococcus aureus [2]; 2 µg/mL (≈ 4.57 µM) in the test on Pseudomonas aeruginosa [3]; 0.25 µg/mL (≈ 0.571 µM) in the test on Escherichia coli [4]; 1 µg/mL (≈ 2.28 µM) with Bacillus cereus; 0.12 µg/mL (≈ 0.274 µM) in the test with Bacillus subtilis.
Take `Cc1c(F)c(N2C[C@H](N)[C@H]2C)nc2c1c(=O)c(C(=O)O)cn2C1CC1`: the MIC with Enterococcus faecalis stood at 0.12 µg/mL (≈ 0.346 µM); in the test on Proteus vulgaris it was 0.25 µg/mL (≈ 0.722 µM); with Enterobacter cloacae it was 0.12 µg/mL (≈ 0.346 µM); in the test with Morganella morganii, 0.12 µg/mL (≈ 0.346 µM); in the test with Klebsiella pneumoniae, 0.12 µg/mL (≈ 0.346 µM); in test [1] it was 0.12 µg/mL (≈ 0.346 µM). In addition, the MIC in the test on Staphylococcus aureus [2] worked out at 0.12 µg/mL (≈ 0.346 µM); in the test with Pseudomonas aeruginosa [3] it was 0.5 µg/mL (≈ 1.44 µM); in the test with Escherichia coli [4] it was 0.12 µg/mL (≈ 0.346 µM); with Bacillus cereus, 0.25 µg/mL (≈ 0.722 µM); in the test on Bacillus subtilis, 0.25 µg/mL (≈ 0.722 µM).
`CC1C(N)CN1c1nc2c(cc1F)c(=O)c(C(=O)O)cn2-c1ccc(F)cc1F` (centres undefined): the MIC with Enterococcus faecalis was found to be 1 µg/mL (≈ 2.47 µM); in the test with Proteus vulgaris, 1 µg/mL (≈ 2.47 µM); in the test on Klebsiella pneumoniae it was 0.06 µg/mL (≈ 0.148 µM); with Pseudomonas aeruginosa [3], 1 µg/mL (≈ 2.47 µM); with Escherichia coli [4], 0.12 µg/mL (≈ 0.297 µM); in the test with Bacillus subtilis it was 0.06 µg/mL (≈ 0.148 µM). The figures for the ED50 in the test with Staphylococcus aureus [5], in the test with Escherichia coli [6] and with Pseudomonas aeruginosa [7] were 8.9 mg/kg, 3.3 mg/kg and 140 mg/kg, respectively.
Turning to `CC1C(N)CN1c1cc2c(cc1F)c(=O)c(C(=O)O)cn2-c1ccc(F)cc1F` (centres undefined), the MIC was determined as 1 µg/mL (≈ 2.48 µM) in the test with Enterococcus faecalis; 0.5 µg/mL (≈ 1.24 µM) with Proteus vulgaris; 2 µg/mL (≈ 4.96 µM) with Pseudomonas aeruginosa [3]; 0.06 µg/mL (≈ 0.149 µM) in the test with Escherichia coli [4]; 0.03 µg/mL (≈ 0.0744 µM) with Bacillus subtilis. Besides, the ED50 in the test with Staphylococcus aureus [5] came out at 8.1 mg/kg; with Escherichia coli [6], 6 mg/kg; in the test on Pseudomonas aeruginosa [7], 78 mg/kg.
On to `C[C@H]1COc2c(N3CC(N(C)C)C3)c(F)cc3c(=O)c(C(=O)O)cn1c23`, for which the minimum inhibitory concentration (MIC) came to 2 µg/mL (≈ 5.53 µM) with Enterococcus faecalis; 0.25 µg/mL (≈ 0.692 µM) with Proteus vulgaris; 0.06 µg/mL (≈ 0.166 µM) with Enterobacter cloacae; 0.12 µg/mL (≈ 0.332 µM) with Morganella morganii; 0.015 µg/mL (≈ 0.0415 µM) in the test on Klebsiella pneumoniae; 0.12 µg/mL (≈ 0.332 µM) in test [1]. Further, the MIC came to 0.12 µg/mL (≈ 0.332 µM) with Staphylococcus aureus [2]; 4 µg/mL (≈ 11.1 µM) in the test with Pseudomonas aeruginosa [3]; 0.06 µg/mL (≈ 0.166 µM) with Escherichia coli [4]; 0.06 µg/mL (≈ 0.166 µM) in the test with Bacillus cereus; 0.015 µg/mL (≈ 0.0415 µM) in the test with Bacillus subtilis.
For `CC1C(N)CN1c1nc2c(cc1F)c(=O)c(C(=O)O)cn2C1CC1` (centres undefined), the minimal inhibitory concentration (MIC) turned out to be 0.06 µg/mL (≈ 0.181 µM) in the test with Proteus vulgaris; 0.03 µg/mL (≈ 0.0903 µM) in the test with Enterobacter cloacae; 0.03 µg/mL (≈ 0.0903 µM) in the test with Morganella morganii; 0.03 µg/mL (≈ 0.0903 µM) with Klebsiella pneumoniae; 0.5 µg/mL (≈ 1.5 µM) in the test on Pseudomonas aeruginosa [3]; 0.03 µg/mL (≈ 0.0903 µM) in the test on Escherichia coli [4]. Besides, the values for the MIC with Bacillus cereus and in the test with Bacillus subtilis were 0.06 µg/mL (≈ 0.181 µM) and 0.03 µg/mL (≈ 0.0903 µM), respectively. The ED50 in the test with Staphylococcus aureus [5] came to 13.8 mg/kg; with Escherichia coli [6], 3.5 mg/kg; in the test with Pseudomonas aeruginosa [7], 95 mg/kg.
For `C[C@H]1COc2c(N3CC(N)C3)c(F)cc3c(=O)c(C(=O)O)cn1c23`, the MIC turned out to be 0.12 µg/mL (≈ 0.36 µM) with Enterococcus faecalis; 0.25 µg/mL (≈ 0.75 µM) in the test on Proteus vulgaris; 0.015 µg/mL (≈ 0.045 µM) in the test on Enterobacter cloacae; 0.06 µg/mL (≈ 0.18 µM) in the test on Morganella morganii; 0.015 µg/mL (≈ 0.045 µM) with Klebsiella pneumoniae; 0.06 µg/mL (≈ 0.18 µM) in test [1]. The MIC with Staphylococcus aureus [2] is 0.12 µg/mL (≈ 0.36 µM); in the test on Pseudomonas aeruginosa [3] it was 0.25 µg/mL (≈ 0.75 µM); with Escherichia coli [4], 0.015 µg/mL (≈ 0.045 µM); in the test on Bacillus cereus it was 0.12 µg/mL (≈ 0.36 µM); in the test on Bacillus subtilis it was 0.06 µg/mL (≈ 0.18 µM).
As to `C[C@@H]1[C@@H](N)CN1c1c(F)c(N)c2c(=O)c(C(=O)O)cn(-c3ccc(F)cc3F)c2c1F`, the MIC with Enterococcus faecalis came to 0.12 µg/mL (≈ 0.275 µM); with Proteus vulgaris it was 0.5 µg/mL (≈ 1.15 µM); in the test with Enterobacter cloacae, 0.12 µg/mL (≈ 0.275 µM); in the test with Morganella morganii it was 0.12 µg/mL (≈ 0.275 µM); with Klebsiella pneumoniae it was 0.25 µg/mL (≈ 0.573 µM); in test [1] it was 0.12 µg/mL (≈ 0.275 µM). The MIC in the test with Staphylococcus aureus [2] came out at 0.06 µg/mL (≈ 0.137 µM); with Pseudomonas aeruginosa [3], 0.5 µg/mL (≈ 1.15 µM); in the test with Escherichia coli [4] it was 0.03 µg/mL (≈ 0.0687 µM); in the test on Bacillus cereus it was 0.12 µg/mL (≈ 0.275 µM); in the test with Bacillus subtilis it was 0.03 µg/mL (≈ 0.0687 µM).
For the compound `CC1COc2c(N3CC(C)(N)C3)c(F)cc3c(=O)c(C(=O)O)cn1c23` (single isomer, unassigned), the minimum inhibitory concentration (MIC) with Enterococcus faecalis was found to be 4 µg/mL (≈ 11.5 µM); in the test on Proteus vulgaris, 8 µg/mL (≈ 23 µM); in the test with Enterobacter cloacae, 4 µg/mL (≈ 11.5 µM); in the test on Morganella morganii it was 8 µg/mL (≈ 23 µM); in the test on Klebsiella pneumoniae, 8 µg/mL (≈ 23 µM); in [1], 4 µg/mL (≈ 11.5 µM). Besides, the MIC was 4 µg/mL (≈ 11.5 µM) in the test on Staphylococcus aureus [2]; 32 µg/mL (≈ 92.1 µM) in the test with Pseudomonas aeruginosa [3]; 8 µg/mL (≈ 23 µM) in the test with Escherichia coli [4]; 4 µg/mL (≈ 11.5 µM) in the test with Bacillus cereus; 2 µg/mL (≈ 5.76 µM) with Bacillus subtilis.
